Compound activity deposited in PubChem BioAssay by Broad Institute.
The sample as a whole holds a higher share of hits than the screen did.
IDH1 R132H inh = IDH1 R132H (human) inhibition. O75874. IDH1 R132H reductase, diaphorase/resazurin fluorescence, 60 min. inhibition, % at 10 µM. hit rate 0.18% among 70,000. AID 624101; in the data active = inhibition above about 34%; inconclusive = no clear call, values can overlap the other calls; inactive = below about 11%;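 also: 0% = DMSO and 100% = no enzyme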
Target sequence (O75874 whole entry R132H): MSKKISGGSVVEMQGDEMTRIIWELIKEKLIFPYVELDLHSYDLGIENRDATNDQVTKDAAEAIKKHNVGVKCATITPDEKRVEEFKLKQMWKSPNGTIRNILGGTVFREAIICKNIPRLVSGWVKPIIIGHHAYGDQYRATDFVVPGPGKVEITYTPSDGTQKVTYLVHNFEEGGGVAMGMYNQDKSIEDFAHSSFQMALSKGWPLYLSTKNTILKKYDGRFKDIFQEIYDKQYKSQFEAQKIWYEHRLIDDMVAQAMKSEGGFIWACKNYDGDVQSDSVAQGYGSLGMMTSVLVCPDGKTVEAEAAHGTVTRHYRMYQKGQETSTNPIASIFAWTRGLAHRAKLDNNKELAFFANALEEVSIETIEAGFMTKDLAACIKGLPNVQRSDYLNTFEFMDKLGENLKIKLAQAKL
KDM4C inh = blocks human GASC-1 (KDM4C) demethylase activity; Q9H3R0; GST-KDM4C 2-372, H3K9me3 peptide, LANCE TR-FRET; inhibition, % at 12.5 µM; hit rate 0.15% among 96,000; AID 720574;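 active = mean replicate inhibition above about 25%, with at least 55% of replicates also reaching it, limit read from the data, passing the limit was not always enough; inconclusive = only one of those two conditions met; inactive = neither condition met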
Target sequence (Q9H3R0 2-372 limits assumed): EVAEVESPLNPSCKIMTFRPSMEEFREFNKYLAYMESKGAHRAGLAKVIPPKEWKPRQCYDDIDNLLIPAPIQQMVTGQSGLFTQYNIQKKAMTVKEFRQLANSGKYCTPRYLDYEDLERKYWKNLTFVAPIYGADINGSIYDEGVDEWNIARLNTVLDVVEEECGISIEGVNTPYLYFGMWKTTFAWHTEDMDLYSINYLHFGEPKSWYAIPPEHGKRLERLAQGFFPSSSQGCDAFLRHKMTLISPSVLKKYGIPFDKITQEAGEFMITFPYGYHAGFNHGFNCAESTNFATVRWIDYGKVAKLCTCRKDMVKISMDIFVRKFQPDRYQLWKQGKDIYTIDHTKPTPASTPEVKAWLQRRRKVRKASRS
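Compound: one test concentration per compound; Material: GST-GASC-1 enzyme fragment 2-372; Amount: GASC-1 enzyme at 10 nM final in reaction; Also added: H3K9me3 peptide substrate, Fe(II), 2-oxoglutarate; Technique: LANCE TR-FRET; Times: 30 min demethylation and 1 h detection at room temperature.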
T cruzi growth-1 = T. cruzi proliferation inhibition; T. cruzi beta-gal in NIH3T3, GalScreen luminescence, 90 h; inhibition, % at 8.34 µM; hit rate 5.9% among 77,000; AID 624255;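 active = mean inhibition above about 93%, with at least 55% of replicates each passing it, limit read from the data, passing the limit was not always enough; inconclusive = only one of those two conditions holds; inactive = neither condition holds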
T cruzi growth-2 = Trypanosoma cruzi proliferation inhibition. hit rate 72% among 5,600. AID 651739. shares compounds with T cruzi growth-1. inhibition, % at 8.35 µM. T. cruzi beta-gal in NIH3T3, GalScreen luminescence, 90 h;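 active = mean replicate inhibition above about 95% and at least 55% of replicates individually reaching it, limit read from the data; inconclusive = only one of the two criteria is met; inactive = neither criterion is met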
T cruzi growth-3 = blocks T. cruzi growth in NIH3T3 host cells; shares compounds with T cruzi growth-1; T. cruzi beta-gal in NIH3T3, GalScreen luminescence, 90 h; inhibition, % at 2.09 µM; hit rate 21% among 5,600;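 active = mean inhibition above about 95%, with at least 55% of replicates also reaching it, limit read from the data; inconclusive = meets just one of the two conditions; inactive = meets neither condition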;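 also: plate controls were neutral control median for no effect and positive control median for full effect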
3T3 cytotox = NIH/3T3 (mouse) viability loss; shares compounds with T cruzi growth-1; NIH/3T3 viability, CellTiter-Glo ATP luminescence, 90 h; cytotoxicity (signal decrease), % at 8.35 µM; hit rate 14% among 5,600;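 active = mean signal decrease across replicates above about 35% based on untreated-well scatter, with enough replicates individually passing, limit read from the data; inconclusive = no rule stated though some were filed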;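 also: 0% = median of neutral control wells and 100% = median of positive control wells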
NIH3T3 tox 2 = NIH/3T3 (mouse) viability loss; shares compounds with T cruzi growth-1; NIH/3T3 viability, CellTiter-Glo ATP luminescence, 90 h; inhibition, % at 24.9 µM; hit rate 56% among 5,600;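 active = mean loss of cell viability signal at or above a set limit, and enough replicates individually reaching it; inconclusive = meets only the mean limit or only the replicate share; inactive = meets neither condition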;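 also: 0% = median of neutral control wells and 100% = median of positive control wells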
* marks the source's active call; other numbers are inactive results; u = inconclusive; x = no result given.

SMILES | IDH1 R132H inh | KDM4C inh | T cruzi growth-1 | T cruzi growth-2 | T cruzi growth-3 | 3T3 cytotox | NIH3T3 tox 2
C[C@@H]1CN([C@@H](C)CO)C(=O)Cc2cc(NC(=O)c3ccncc3)ccc2O[C@@H]1CN(C)Cc1ccc(-c2ccccc2)cc1 | -0.1 | -0.7 | 47.9 | x | x | x | x
C/C=C/c1ccc2c(c1)O[C@@H](CN(C)Cc1ccc(F)cc1)[C@H](C)CN([C@@H](C)CO)S2(=O)=O | -0.1 | 0.0 | 117.5* | 98.7* | 105.1* | 54.0* | 104.3*
CCCC#Cc1ccc([C@H]2[C@H](C#N)N(C(=O)C3CCC3)[C@H]2CO)cc1 | x | -2.4 | 87.4 | x | x | x | x
C[C@H](CO)N1C[C@H](C)[C@@H](CN(C)Cc2ccc(C(=O)Nc3ccccc3N)cc2)Oc2c(NC(=O)c3cnccn3)cccc2C1=O | x | -0.2 | 106.4* | 103.7* | 103.5* | 32.5 | 51.9*
Cc1noc(C)c1S(=O)(=O)N(C)C[C@@H]1OCCCC[C@H](C)Oc2ccc(NC(=O)Nc3ccc(C(F)(F)F)cc3)cc2C(=O)N([C@H](C)CO)C[C@H]1C | -1.7 | -0.5 | 91.8 | x | x | x | x
COc1cccc(-c2ccc3c(c2)O[C@H](CN(C)C(=O)C2CC2)[C@H](C)CN([C@H](C)CO)S3(=O)=O)c1 | x | 1.7 | 79.8 | x | x | x | x
C[C@H](CO)N1C[C@H](C)[C@H](CN(C)Cc2cncnc2)Oc2cc(-c3ccncc3)ccc2S1(=O)=O | 5.3 | -0.9 | u | 79.2 | 78.7 | 46.0* | 48.8*
O=C(C[C@H]1CC[C@@H]2[C@H](COC[C@@H](O)CN2Cc2ccccc2)O1)N[C@@H]1CCN(Cc2ccccc2)C1 | x | 2.0 | 81.2 | x | x | x | x
Cc1ccc(S(=O)(=O)Nc2ccc3c(c2)C(=O)N([C@@H](C)CO)C[C@@H](C)[C@H](CN(C)Cc2ccc4c(c2)OCO4)OCCCC[C@H](C)O3)cc1 | x | -1.0 | 72.0 | x | x | x | x
C[C@@H]1CN([C@@H](C)CO)S(=O)(=O)c2ccc(C#C[C@@H](C)O)cc2O[C@@H]1CN(C)Cc1ccncc1 | x | -2.1 | 56.6 | x | x | x | x
O=C(C1CC1)N1CC[C@@H]2[C@H](CO)Nc3ccc(-c4cccc(F)c4)cc3[C@@H]21 | x | 14.3 | 115.8* | 104.0* | 70.5 | 15.8 | 10.3
CCN1[C@@H]2Cn3c(ccc(C4=CCCC4)c3=O)[C@H]1[C@@H](C(=O)NC1CCCC1)[C@@H]2CO | x | 2.1 | 18.9 | x | x | x | x
COc1ccc(S(=O)(=O)Nc2ccc3c(c2)C(=O)N([C@@H](C)CO)C[C@@H](C)[C@@H](CN(C)S(=O)(=O)c2ccc(Cl)cc2)OCCCC[C@@H](C)O3)cc1 | 1.6 | 0.8 | 83.8 | x | x | x | x
C[C@@H]1CCCCO[C@@H](CN(C)Cc2ccc(Cl)c(Cl)c2)[C@@H](C)CN([C@H](C)CO)C(=O)c2cc(NC(=O)C3CCCCC3)ccc2O1 | x | 0.1 | 106.6* | 106.9* | u | -15.5 | 0.3
COc1ccc(S(=O)(=O)N(C)C[C@H]2Oc3cc(C#CC4CCCC4)ccc3S(=O)(=O)N([C@@H](C)CO)C[C@@H]2C)cc1 | x | -2.9 | 40.1 | x | x | x | x
C[C@H]1CCCCO[C@@H](CN(C)C(=O)NC2CCCCC2)[C@@H](C)CN([C@@H](C)CO)C(=O)c2cc(NC(=O)Nc3ccc(F)cc3)ccc2O1 | x | -1.6 | 108.9* | 115.0* | 54.8 | 13.3 | 5.4
C[C@H]1CN([C@@H](C)CO)C(=O)c2cc(NS(C)(=O)=O)ccc2O[C@@H]1CN(C)S(=O)(=O)c1ccccc1 | 0.1 | 3.8 | 38.1 | x | x | x | x
Cc1nnc(Sc2ccc(/C=N/NC(=O)CCCCCCC(=O)NO)o2)n1C | 0.0 | x | x | x | x | x | x
C/C=C/c1ccc([C@H]2[C@@H](CO)N3CCCCN(S(=O)(=O)c4ccc(OC)cc4)C[C@@H]23)cc1 | x | -0.3 | 95.4* | 110.7* | 69.0 | -0.2 | 55.2*
C[C@@H]1CCCCO[C@H](CN(C)C(=O)Nc2ccc(C(F)(F)F)cc2)[C@H](C)CN([C@@H](C)CO)C(=O)c2cc(NS(=O)(=O)c3ccc(Cl)cc3)ccc2O1 | 3.0 | -1.7 | 94.3 | x | x | x | x
COc1cccc(NC(=O)N2C[C@H](O)COC[C@H]3O[C@H](CC(=O)NC4Cc5ccccc5C4)CC[C@@H]32)c1 | x | 2.2 | -38.4 | x | x | x | x
CC(=O)NC[C@H]1[C@H](c2ccc(C3=CCCCC3)cc2)[C@H](CO)N1C(=O)NC(C)C | x | 3.3 | 27.3 | x | x | x | x
C[C@H](CO)N1C[C@H](C)[C@@H](CN(C)S(=O)(=O)c2ccccc2)OCCCC[C@H](C)Oc2ccc(NS(=O)(=O)c3ccc(Cl)cc3)cc2C1=O | x | 24.6 | 114.5* | 100.6* | 67.2 | 30.1 | 8.8
C[C@H]1CN([C@@H](C)CO)C(=O)c2cc(-c3cccnc3)cnc2O[C@@H]1CN(C)C(=O)Nc1ccc2c(c1)OCO2 | x | 1.2 | 1.0 | x | x | x | x
C[C@@H]1CN([C@H](C)CO)C(=O)c2cc(NC(=O)Nc3cccc4ccccc34)ccc2O[C@@H](C)CCCCO[C@@H]1CN(C)Cc1ccccc1 | 2.1 | -2.1 | x | x | x | x | x
SMILES | IDH1 R132H inh | KDM4C inh | T cruzi growth-1 | T cruzi growth-2 | T cruzi growth-3 | 3T3 cytotox | NIH3T3 tox 2
CN1C(=O)c2cc(NC(=O)C3CCOCC3)ccc2OC[C@H]2O[C@@H](CC(=O)NC3CCCC3)CC[C@H]21 | x | -0.4 | 35.1 | x | x | x | x
C[C@H](NC(=O)C[C@@H]1C[C@H]2c3cc(NC(=O)C4CCOCC4)ccc3O[C@H]2[C@@H](CO)O1)c1ccccc1 | 0.2 | 1.0 | -72.0 | x | x | x | x
N#C[C@@H]1[C@H](c2ccc(C3=CCCCC3)cc2)[C@@H](CO)N1S(=O)(=O)c1ccccc1 | x | -0.5 | 37.6 | x | x | x | x
O=C(C[C@@H]1CC[C@@H](NC(=O)Nc2ccc(F)cc2)[C@@H](CO)O1)NCc1cccc(F)c1 | -0.1 | -1.1 | x | x | x | x | x
CCC(=O)N1C[C@@H](C)[C@@H](OC)CN(C)C(=O)c2cc(NC(=O)c3cnccn3)ccc2OC[C@H]1C | 0.3 | u | 6.6 | x | x | x | x
COc1ccc(OCc2nc3ccccc3n2Cc2ccccc2F)cc1 | 0.1 | x | x | x | x | x | x
O=C(C[C@@H]1CC[C@H](NC(=O)Nc2cccc(F)c2)[C@H](CO)O1)NCC1CCCCC1 | 0.1 | 0.9 | x | x | x | x | x
C[C@H](CO)N1C[C@H](C)[C@@H](CN(C)Cc2ccccc2)Oc2cc(C#CC3CC3)ccc2S1(=O)=O | 0.2 | 10.7 | 127.5* | 97.1* | 92.7 | -5.3 | 104.6*
C[C@H]1CN([C@@H](C)CO)S(=O)(=O)c2ccc(C#Cc3cccnc3)cc2O[C@H]1CN(C)C(=O)Nc1ccc2c(c1)OCO2 | x | -0.8 | 102.1* | 64.0 | 42.5 | 8.2 | 11.4
CC(=O)N(C)C[C@H]1Oc2cc(C#Cc3cccc(F)c3)ccc2S(=O)(=O)N([C@H](C)CO)C[C@@H]1C | -0.2 | -2.8 | 64.0 | x | x | x | x
C[C@H](CO)N1C[C@H](C)[C@@H](CN(C)C(=O)Nc2cc(F)ccc2F)Oc2cc(-c3cccc(F)c3)ccc2S1(=O)=O | -0.6 | 0.1 | 107.1* | 111.4* | 88.3 | 24.5 | 32.1*
CCCN(C)C[C@H]1Oc2cc(C#Cc3ccc(F)cc3)ccc2S(=O)(=O)N([C@H](C)CO)C[C@@H]1C | 0.2 | -2.0 | 30.9 | x | x | x | x
Cc1ccc(S(=O)(=O)N(C)C[C@@H]2OCCCC[C@H](C)Oc3ccc(NC(=O)Nc4ccccc4)cc3C(=O)N([C@H](C)CO)C[C@H]2C)cc1 | x | 0.5 | 73.7 | x | x | x | x
C[C@H](CO)N1C[C@H](C)[C@H](CN(C)S(=O)(=O)c2ccccc2)Oc2ncc(Br)cc2C1=O | 4.0 | -1.1 | 51.0 | x | x | x | x
